According to ChEMBL document CHEMBL1649376 (Eur J Med Chem, 2011):

Legend:
[1] = Dissociation constant, pKa of the compound by potentiometric titration; assay type: physicochemical
Summary of the method: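 Potentiometric titration under N2 at 25.0 ± 0.1 °C; about 1 mM compound in at least five water–methanol mixtures (24-58 wt% MeOH), ionic strength 0.15 M KCl, acidified to pH 1.8 with 0.5 N HCl, titrated with 0.5 N KOH to pH 10.5; aqueous pKa by Yasuda-Shedlovsky extrapolation to zero cosolvent.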

[2] = molecular target: Dihydroorotate dehydrogenase (quinone), mitochondrial (Rattus norvegicus, UniProt Q63707); test: Inhibition of DHODH in Wistar rat liver homogenates by DCIP reduction assay; assay type: tissue-based
[3] = Chemical stability of the compound in phosphate buffer at pH 7.4 assessed as half life at 100 uM after 30 mins by RP-HPLC analysis; assay type: physicochemical
Summary of the method: (§1)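 10 mM methanol stock diluted into 50 mM phosphate buffer pH 7.4 prewarmed to 37 °C, final 100 µM; maintained at 37.0 ± 0.5 °C, sampled every 30 min by RP-HPLC (C8, methanol/water 0.1% TFA) for parent loss and oxime formation; first-order kinetics for t1/2; triplicate.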

[4] = Chemical stability of the compound in acidic medium at pH 1 after 6 hrs by RP-HPLC analysis; assay type: physicochemical; settings: buffer, pH 1, 6 h
Summary of the method: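 Compound added from 10 mM methanol stock into 0.1 M HCl (pH 1) at 37 °C, final 100 µM; held at 37.0 ± 0.5 °C and analysed by RP-HPLC every 30 min for unchanged compound and oxime product; triplicate incubations; C8 column, methanol/water with 0.1% TFA.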

[5] = Chemical stability of the compound in basic medium assessed as half life at pH 10 after 6 hrs by RP-HPLC analysis; assay type: physicochemical
Summary of the method: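 Run in 0.1 M phosphate buffer, pH 10, at 37.0 ± 0.5 °C, compound 100 µM final (from 10 mM methanol stock); RP-HPLC every 30 min quantifying parent and oxime; ring opening treated as first-order for half-life; triplicate incubations.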

[6] = Chemical stability of the compound in phosphate buffer at pH 7.4 assessed as unchanged compound level at 100 uM after 24 hrs by RP-HPLC analysis; assay type: physicochemical; settings: read-out: Stability; summary of the method: as §1

Sequence of Dihydroorotate dehydrogenase (quinone), mitochondrial (Q63707 whole entry): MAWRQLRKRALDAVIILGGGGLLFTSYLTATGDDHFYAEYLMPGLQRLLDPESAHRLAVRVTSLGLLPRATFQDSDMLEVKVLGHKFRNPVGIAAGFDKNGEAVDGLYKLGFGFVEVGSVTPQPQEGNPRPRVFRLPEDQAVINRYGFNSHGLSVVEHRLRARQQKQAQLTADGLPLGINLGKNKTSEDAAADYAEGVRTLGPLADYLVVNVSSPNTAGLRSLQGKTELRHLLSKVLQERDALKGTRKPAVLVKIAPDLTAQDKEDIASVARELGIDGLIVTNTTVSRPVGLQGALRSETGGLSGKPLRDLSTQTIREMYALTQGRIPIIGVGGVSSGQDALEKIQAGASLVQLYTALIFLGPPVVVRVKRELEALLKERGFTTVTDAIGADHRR

Row | SMILES | pKa [1] | half-life at 100 µM [3] | also measured
1 | N#C/C(=N\O)C(=O)Nc1ccc([N+](=O)[O-])cc1 | 4.61 | – | –
2 | N#C/C(=N\O)C(=O)Nc1ccccc1 | 5.12 | – | –
3 | N#C/C(=N\O)C(=O)Nc1cc(F)cc(F)c1 | 4.81 | – | –
4 | COc1ccc(NC(=O)/C(C#N)=N/O)cc1 | 5.08 | – | –
5 | N#CC(C(=O)Nc1ccc([N+](=O)[O-])cc1)=[N+]([O-])[O-] | – | – | IC50 [2]: 74 µM
6 | Cc1ccc(NC(=O)/C(C#N)=N/O)cc1 | 5.07 | – | –
7 | O=C(Nc1ccc(-c2ccccc2)cc1)c1cnon1 | – | 1.28 h | –
8 | N#C/C(=N\O)C(=O)Nc1ccc(C(F)(F)F)cc1 | 4.87 | – | IC50 [2]: 60 µM
9 | Cc1ccc(NC(=O)c2cnon2)cc1 | – | 1.89 h | –
10 | O=C(Nc1cc(C(F)(F)F)cc(C(F)(F)F)c1)c1cnon1 | – | 1.52 h | –
11 | O=C(Nc1ccc([N+](=O)[O-])cc1)c1cnon1 | – | 1.15 h | –
12 | O=C(Nc1ccc(F)cc1)c1cnon1 | – | 1.48 h | –
13 | N#C/C(=N\O)C(=O)Nc1ccc(F)cc1 | 5.01 | – | –
14 | N#C/C(=N\O)C(=O)Nc1cccc(C(F)(F)F)c1 | 4.88 | – | –
15 | O=C(Nc1ccccc1)c1cnon1 | – | 2.06 h | –
16 | N#CC(C(=O)Nc1ccc(C(F)(F)F)cc1)=[N+]([O-])[O-] | – | – | IC50 [2]: 17 µM
17 | N#CC(C(=O)Nc1ccc(-c2ccccc2)cc1)=[N+]([O-])[O-] | – | – | IC50 [2]: 26 µM
18 | O=C(Nc1cccc(C(F)(F)F)c1)c1cnon1 | – | 1.68 h | –

Further lines, with some results ahead:

Row | pKa [1] | half-life at 100 µM [3] | SMILES | also measured
19 | 4.87 | – | N#C/C(=N\O)C(=O)Nc1ccccc1F | –
20 | – | 1.77 h | COc1ccc(NC(=O)c2cnon2)cc1 | –
21 | 5.03 | – | N#C/C(=N\O)C(=O)Nc1ccc(-c2ccccc2)cc1 | –
22 | – | 1.7 h | O=C(Nc1ccccc1F)c1cnon1 | –
23 | – | > 24 h | Cc1oncc1C(=O)Nc1ccc(C(F)(F)F)cc1 [LEFLUNOMIDE] | Stability [4]: Stable; half-life [5]: 1.17 h; IC50 [2]: 1.6 µM; remaining at 24 h, 100 µM [6]: 80%
24 | – | 1.81 h | O=C(Nc1cccc(F)c1)c1cnon1 | –
25 | – | 1.53 h | O=C(Nc1cc(F)cc(F)c1)c1cnon1 | –
26 | 4.73 | – | N#C/C(=N\O)C(=O)Nc1cc(C(F)(F)F)cc(C(F)(F)F)c1 | –
27 | – | 1.38 h | O=C(Nc1ccc(C(F)(F)F)cc1)c1cnon1 | Stability [4]: Stable; half-life [5]: < 0.0167 h
28 | 4.92 | – | N#C/C(=N\O)C(=O)Nc1cccc(F)c1 | –
